According to ChEMBL document CHEMBL1151801, “Synthesis of new indeno[1,2-e]pyrimido[4,5-b][1,4]diazepine-5,11-diones as potential antitumor agents” (2008):

Assays:
Format in all cases: functional
[1] = system: RXF 393; test: Antitumor activity against human […] cells after 48 hrs by SRB assay; details: RXF 393, 48 h
In short: (§1)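 NCI in vitro human tumor cell line screen. Cells were exposed continuously to compound for 48 h at five concentration levels (100, 10, 1.0, 0.1 and 0.01). Growth was estimated by sulforhodamine B protein staining. GI50 is the concentration giving a 50% reduction in net protein increase relative to control cells over the incubation.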

[2] = system: CAKI-1; test: Antitumor activity against human Caki1 cells after 48 hrs by SRB assay; details: CAKI-1, 48 h; in short: as §1
[3] = system: OVCAR-5; test: Antitumor activity against human OVCAR5 cells after 48 hrs by SRB assay; details: OVCAR-5, 48 h; in short: as §1
[4] = system: OVCAR-3; test: Antitumor activity against human OVCAR-3 cells after 48 hrs by SRB assay; details: OVCAR-3, 48 h; for CC50: read-out: LC50 (the source's name); in short: as §1
[5] = system: UACC-62; test: Antitumor activity against human UACC62 cells after 48 hrs by SRB assay; details: UACC-62, 48 h
In short: (§2)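 NCI in vitro human tumor cell line screen. Continuous 48 h drug exposure at five concentrations (100, 10, 1.0, 0.1 and 0.01 µM). Cell growth estimated by sulforhodamine B protein staining. GI50 defined as the concentration giving 50% reduction in net protein increase versus control cells over the incubation.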

[6] = system: SK-MEL-5; test: Antitumor activity against human SK-MEL-5 cells after 48 hrs by SRB assay; details: SK-MEL-5, 48 h; in short: as §1
[7] = system: SK-MEL-28; test: Antitumor activity against human SK-MEL-28 cells after 48 hrs by SRB assay; details: SK-MEL-28, 48 h; in short: as §1
[8] = system: M14; test: Antitumor activity against human M14 cells after 48 hrs by SRB assay; details: M14, 48 h; in short: as §1
[9] = system: Malme-3M; test: Antitumor activity against human MALME-3M cells after 48 hrs by SRB assay; in short: as §1
[10] = system: LOX IMVI; test: Antitumor activity against human LOXIMVI cells after 48 hrs by SRB assay; in short: as §1
[11] = system: SNB-19; test: Antitumor activity against human SNB19 cells after 48 hrs by SRB assay; details: SNB-19, 48 h; in short: as §1
[12] = system: KM12; test: Antitumor activity against human KM12 cells after 48 hrs by SRB assay; details: KM12, 48 h; for CC50: read-out: LC50 (the source's name); in short: as §1
[13] = system: HCT-15; test: Antitumor activity against human HCT15 cells after 48 hrs by SRB assay; details: HCT-15, 48 h; in short: as §1
[14] = system: NCI-H23; test: Antitumor activity against human NCI-H23 cells after 48 hrs by SRB assay; details: NCI-H23, 48 h; in short: as §1
[15] = system: HOP-92; test: Antitumor activity against human HOP92 cells after 48 hrs by SRB assay; details: HOP-92, 48 h; in short: as §1
[16] = system: HOP-62; test: Antitumor activity against human HOP62 cells after 48 hrs by SRB assay; details: HOP-62, 48 h; for CC50: read-out: LC50 (the source's name); in short: as §1
[17] = system: EKVX; test: Antitumor activity against human EKVX cells after 48 hrs by SRB assay; details: for CC50: read-out: LC50 (the source's name); in short: as §1
[18] = Antitumor activity against human […] cells after 48 hrs by SRB assay; in short: as §1
[19] = system: TK-10; test: Antitumor activity against human TK10 cells after 48 hrs by SRB assay; details: TK-10, 48 h; in short: as §2
[20] = read-out: LC50 (the source's name)

Row | SMILES | GI50 [2] | LC50 [2] | GI50 [4] | CC50 [4] | GI50 [12] | CC50 [12] | GI50 [13] | LC50 (concentration killing 50% of starting cells) [13] | GI50 [14] | LC50 [14] | GI50 [15] | LC50 [15] | GI50 [16] | CC50 [16] | GI50 [17] | CC50 [17] | GI50 [18] | LC50 [18] | other results
1 | CSc1nc2c(c(=O)[nH]1)NC1=C(C(=O)c3ccccc31)C(c1ccc(F)cc1)N2 (stereo unspecified) | 3.3 µM | > 100 µM | 3.38 µM | 61.8 µM | 3.77 µM | 39.5 µM | 4.57 µM | > 100 µM | 13.5 µM | > 100 µM | 9.52 µM | > 100 µM | 11.9 µM | 95.6 µM | 18.2 µM | > 100 µM | 4.2 µM | > 100 µM | GI50 [1]: 14.5 µM; CC50 [1, 20]: 92.8 µM; GI50 [3]: 17.7 µM; CC50 [3, 20]: 95.6 µM; GI50 [5]: 3.04 µM; CC50 [5, 20]: > 100 µM; GI50 [6]: 6.13 µM; CC50 [6, 20]: > 100 µM; GI50 [7]: 9.03 µM; CC50 [7, 20]: > 100 µM; GI50 [8]: 6.29 µM; CC50 [8, 20]: > 100 µM; GI50 [9]: 19.6 µM; CC50 [9, 20]: > 100 µM; GI50 [10]: 8.78 µM; CC50 [10, 20]: 95.2 µM; GI50 [11]: 15.9 µM; CC50 [11, 20]: > 100 µM; GI50 [19]: 12.9 µM; CC50 [19, 20]: > 100 µM
2 | CSc1nc2c(c(=O)[nH]1)NC1=C(C(=O)c3ccccc31)C(c1ccccc1)N2 (stereo unspecified) | 2.18 µM | > 100 µM | 2.12 µM | 46.4 µM | 2.27 µM | > 100 µM | 2.8 µM | > 100 µM | 5.82 µM | > 100 µM | 12 µM | > 100 µM | 5.37 µM | > 100 µM | 12.8 µM | > 100 µM | 3.01 µM | > 100 µM | 
